# ChEMBL document CHEMBL1147503, “Syntheses and structure-activity relationship studies of piperidine-substituted quinolones as nonpeptide gonadotropin releasing hormone antagonists” (Bioorg Med Chem Lett, 2004)
# What was measured:
# [1] = biological target: T1, Gonadotropin-releasing hormone receptor (Rattus norvegicus, UniProt P30969); experiment: Inhibitory concentration against binding of rat Gonadotropin-releasing hormone receptor using [125I]buserelin
# T1 sequence (P30969 whole entry): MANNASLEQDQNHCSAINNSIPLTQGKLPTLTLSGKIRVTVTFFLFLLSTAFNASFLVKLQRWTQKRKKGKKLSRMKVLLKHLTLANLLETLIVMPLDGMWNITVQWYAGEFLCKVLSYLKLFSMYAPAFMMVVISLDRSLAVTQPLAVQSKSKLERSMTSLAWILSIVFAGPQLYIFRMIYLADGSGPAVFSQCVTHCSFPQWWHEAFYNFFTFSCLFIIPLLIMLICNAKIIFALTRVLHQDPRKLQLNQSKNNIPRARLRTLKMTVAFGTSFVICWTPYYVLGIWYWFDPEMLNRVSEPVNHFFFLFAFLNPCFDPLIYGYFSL
# [2] = Clearance rate in dog; assay type: ADME, organism-based, Canis lupus familiaris; conditions: in vivo, read-out: Clearance rate
# [3] = Oral bioavailability in dog; assay type: ADME, organism-based, Canis lupus familiaris; conditions: in vivo
# CHO = experiment: In vitro inhibitory concentration against GnRH-stimulated phosphatidyl inositol hydrolysis by cloned chinese hamster ovary cells stably expressing human GnRH receptor; assay type: functional, cell-based; conditions: Cricetulus griseus
# [4] = biological target: T2, Gonadotropin-releasing hormone receptor (Rattus norvegicus) (UniProt P30969); experiment: Inhibitory activity against binding of rat Gonadotropin-releasing hormone receptor using [125I]buserelin at 10 uM
# T2 sequence (whole entry): T1 sequence (P30969 whole entry)
# [5] = biological target: T3, Gonadotropin-releasing hormone receptor (Homo sapiens, UniProt P30968); experiment: Inhibitory concentration against binding of [125I]buserelin to human Gonadotropin-releasing hormone receptor
# T3 sequence (P30968 whole entry): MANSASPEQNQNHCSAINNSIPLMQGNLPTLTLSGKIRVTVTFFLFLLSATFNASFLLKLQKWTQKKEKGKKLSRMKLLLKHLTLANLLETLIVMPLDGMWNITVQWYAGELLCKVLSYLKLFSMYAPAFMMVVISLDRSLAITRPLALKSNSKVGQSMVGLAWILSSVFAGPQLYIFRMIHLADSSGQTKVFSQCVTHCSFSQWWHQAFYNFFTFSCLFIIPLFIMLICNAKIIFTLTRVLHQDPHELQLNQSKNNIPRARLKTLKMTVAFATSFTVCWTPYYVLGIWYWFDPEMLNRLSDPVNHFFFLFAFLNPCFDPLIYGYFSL
# Procedure, shortened: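 Competitive displacement of the GnRH receptor agonist radioligand [125I]buserelin from the human GnRH receptor, with 0.1% BSA present in the binding assay.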
IC50 [1],SMILES,IC50 (CHO),other results
70 nM,Cc1cc(C)cc(-c2c(O)nc3cc(Cl)c([N+](=O)[O-])cc3c2OCC[C@@H]2Cc3ccccc3CN2)c1,–,–
15 nM,Cc1cc(C)cc(-c2c(O)nc3cc(Cl)c([N+](=O)[O-])cc3c2OCC[C@@H]2CCC[C@H](C)N2)c1,–,–
18 nM,CC[C@H]1CCC[C@@H](CCOc2c(-c3cc(C)cc(C)c3)c(O)nc3cc(Cl)c([N+](=O)[O-])cc23)N1,–,–
45 nM,Cc1cc(C)cc(-c2c(O)nc3cc(Cl)c([N+](=O)[O-])cc3c2OCCC2NCCCC2C)c1 (stereo not given),–,–
–,Cc1cc(-c2c(O)nc3cc(Cl)c(C(=O)Nc4ccncn4)cc3c2OCC[C@@H]2CCCCN2)cc(C)c1C,2.2 nM,clearance [2]: 36.8 mL/min/kg; bioavailability [3]: 4.4%
–,Cc1cc(C)cc(-c2c(O)nc3cc(Cl)c([N+](=O)[O-])cc3c2OCCC2CCc3ccccc3N2)c1 (stereo not given),–,inhibition [4]: 85%
–,Cc1cc(-c2c(OCC[C@@H]3CCC[C@H](C)N3)c3cc(C(=O)Nc4ccncn4)c(Cl)cc3[nH]c2=O)cc(C)c1C,9.8 nM,IC50 [5]: 0.6 nM
–,Cc1cc(C)cc(-c2c(O)nc3cc(Cl)c([N+](=O)[O-])cc3c2OCCc2ccccn2)c1,–,inhibition [4]: 86%
–,Cc1cc(C)cc(-c2c(OCC[C@@H]3CCC[C@H](C)N3)c3cc(C(=O)Nc4ccncn4)c(Cl)cc3[nH]c2=O)c1,8.7 nM,IC50 [5]: 0.5 nM
10 nM,"Cc1cc(C)cc(-c2c(O)nc3cc(Cl)c([N+](=O)[O-])cc3c2OCCC2CCCCN2)c1 (single isomer, unassigned)",–,–
–,Cc1cc(C)cc(-c2c(OCC[C@@H]3CCC[C@@H](C)N3)c3cc(C(=O)Nc4ccncn4)c(Cl)cc3[nH]c2=O)c1,11.5 nM,IC50 [5]: 0.5 nM
750 nM,Cc1cc(C)cc(-c2c(OCCC3NCCc4ccccc43)c3cc([N+](=O)[O-])c(Cl)cc3[nH]c2=O)c1 (stereo not given),–,–
400 nM,Cc1cc(C)cc(-c2c(OCC[C@@H]3CCC[C@H](CCCc4ccccc4)N3)c3cc([N+](=O)[O-])c(Cl)cc3[nH]c2=O)c1,–,–
–,CCC1CCC[C@@H](CCOc2c(-c3cc(C)cc(C)c3)c(=O)[nH]c3cc(Cl)c(C(=O)Nc4ccncn4)cc23)N1 (stereo not given in full),–,IC50 [5]: 5.7 nM
63 nM,Cc1cc(C)cc(-c2c(OCCC3CCC(C)CN3)c3cc([N+](=O)[O-])c(Cl)cc3[nH]c2=O)c1 (stereo not given),–,–
–,Cc1cc(C)cc(-c2c(O)nc3cc(Cl)c(C(=O)Nc4ccncn4)cc3c2OCC[C@@H]2CCCCN2)c1,5 nM,–
–,Cc1cc(-c2c(OCC[C@@H]3CCCC(C(F)(F)F)N3)c3cc(C(=O)Nc4ccncn4)c(Cl)cc3[nH]c2=O)cc(C)c1C (stereo not given in full),18 nM,clearance [2]: 21.6 mL/min/kg; bioavailability [3]: 14.6%; IC50 [5]: 2 nM
